In ChEMBL document CHEMBL3414472, “Synthesis, SAR, and series evolution of novel oxadiazole-containing 5-lipoxygenase activating protein inhibitors: discovery of 2-[4-(3-{(r)-1-[4-(2-amino-pyrimidin-5-yl)-phenyl]-1-cyclopropyl-ethyl}-[1,2,4]oxadiazol-5-yl)-pyrazol-1-yl]-N,N-dimethyl-acetamide (BI 665915)” (J Med Chem, 2015):
In brackets after ≈: the same amount, converted by molar mass.

Experiments:
[1] = molecular target: T1, Arachidonate 5-lipoxygenase-activating protein (Homo sapiens, UniProt P20292); assay: Inhibition of FLAP in calcimycin-stimulated human whole blood assessed as inhibition of LTB4 synthesis preincubated for 15 mins followed by calcimycin stimulation measured after 30 mins
T1 sequence (P20292 whole entry): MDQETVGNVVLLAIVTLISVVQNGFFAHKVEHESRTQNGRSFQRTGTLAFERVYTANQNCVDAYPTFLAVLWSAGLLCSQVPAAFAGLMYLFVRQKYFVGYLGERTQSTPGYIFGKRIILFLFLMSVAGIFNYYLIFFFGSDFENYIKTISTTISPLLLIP
Method in brief: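 Heparinized human volunteer blood preincubated with compound 15 min at 37 °C, 5 % CO2; calcimycin 100 µM final, 30 min at 37 °C; spun 2000 rpm 5 min at 4 °C. Supernatant LTB4 measured by HTRF competition (LTB4-XL665 plus anti-LTB4 cryptate, 2 h room temperature). Geometric mean (n ≥ 3) of duplicate 10-point curves.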

[2] = Aqueous equilibrium solubility of the compound in crystalline form in citric acid/disodium phosphate buffer at pH 6.8 after 24 hrs of rotation by HPLC analysis; assay type: physicochemical
Method in brief: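 Saturated solution of crystalline material in citric acid/disodium phosphate buffer pH 6.8 rotated 24 h; after centrifugation and filtration, dissolved concentration measured by HPLC.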

[3] = molecular target: T2, Cytochrome P450 2C9 (Homo sapiens, UniProt P11712); assay: Inhibition of CYP2C9 in human liver microsomes using dichlofenac as substrate preincubated for 10 mins followed by NADPH addition measured after 6 mins; assay type: ADME
T2 sequence (P11712 whole entry): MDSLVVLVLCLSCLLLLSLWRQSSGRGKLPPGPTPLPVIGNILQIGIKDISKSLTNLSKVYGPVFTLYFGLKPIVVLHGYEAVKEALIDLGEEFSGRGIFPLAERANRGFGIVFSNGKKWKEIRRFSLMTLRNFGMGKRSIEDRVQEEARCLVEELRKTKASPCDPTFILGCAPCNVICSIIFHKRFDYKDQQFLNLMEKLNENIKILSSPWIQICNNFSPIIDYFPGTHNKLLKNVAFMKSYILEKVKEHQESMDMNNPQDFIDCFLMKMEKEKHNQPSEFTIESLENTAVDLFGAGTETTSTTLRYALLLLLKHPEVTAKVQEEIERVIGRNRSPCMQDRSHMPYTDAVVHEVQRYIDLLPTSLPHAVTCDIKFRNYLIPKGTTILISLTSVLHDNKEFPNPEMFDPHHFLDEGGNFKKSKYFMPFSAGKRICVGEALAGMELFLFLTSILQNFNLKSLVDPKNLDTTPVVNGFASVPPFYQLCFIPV
Method in brief: (§1)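 Human liver microsomes (0.05 mg/mL protein) with cocktail substrates: 4 µM diclofenac (2C9), 3 µM dextromethorphan (2D6), 2.5 µM midazolam (3A4). Compound in 0.1 M potassium phosphate pH 7.4 preincubated 10 min at 37 °C; NADPH added, reaction 6 min at 37 °C.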

[4] = molecular target: T3, Cytochrome P450 2D6 (Homo sapiens, UniProt P10635); assay: Inhibition of CYP2D6 in human liver microsomes using dextromethorphan as substrate preincubated for 10 mins followed by NADPH addition measured after 6 mins; assay type: ADME; method in brief: as §1
T3 sequence (P10635 whole entry): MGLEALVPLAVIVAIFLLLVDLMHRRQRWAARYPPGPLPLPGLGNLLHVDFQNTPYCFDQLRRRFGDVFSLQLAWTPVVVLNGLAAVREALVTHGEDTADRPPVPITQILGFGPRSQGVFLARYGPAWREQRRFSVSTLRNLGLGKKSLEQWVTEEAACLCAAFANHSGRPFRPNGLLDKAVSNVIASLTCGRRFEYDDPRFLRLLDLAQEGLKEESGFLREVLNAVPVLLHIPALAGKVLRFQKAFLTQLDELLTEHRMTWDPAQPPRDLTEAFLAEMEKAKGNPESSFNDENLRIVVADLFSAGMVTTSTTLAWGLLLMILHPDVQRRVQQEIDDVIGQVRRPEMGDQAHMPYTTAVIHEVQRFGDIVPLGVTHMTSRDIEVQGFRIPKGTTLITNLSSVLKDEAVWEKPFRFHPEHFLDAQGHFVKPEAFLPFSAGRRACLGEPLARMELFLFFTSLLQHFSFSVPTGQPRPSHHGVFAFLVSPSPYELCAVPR

[5] = Metabolic stability in human liver microsomes at 1 uM preincubated for 10 mins followed by NADPH addition measured over 60 mins by LC/MS analysis relative to hepatic blood flow; assay type: ADME; details: read-out: Stability
Method in brief: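 Human liver microsomes (1 mg/mL protein) with test compound at 1 µM, preincubated 10 min at 37 °C before adding NADPH. Remaining compound followed over a 0–60 min time course, as duplicate 8-timepoint curves. The slope of ln(% remaining) against time gives clearance, expressed as percent of hepatic blood flow.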

[6] = molecular target: T4, Cytochrome P450 3A4 (Homo sapiens, UniProt P08684); assay: Inhibition of CYP3A4 in human liver microsomes using midazolam as substrate preincubated for 10 mins followed by NADPH addition measured after 6 mins; assay type: ADME; method in brief: as §1
T4 sequence (P08684 whole entry): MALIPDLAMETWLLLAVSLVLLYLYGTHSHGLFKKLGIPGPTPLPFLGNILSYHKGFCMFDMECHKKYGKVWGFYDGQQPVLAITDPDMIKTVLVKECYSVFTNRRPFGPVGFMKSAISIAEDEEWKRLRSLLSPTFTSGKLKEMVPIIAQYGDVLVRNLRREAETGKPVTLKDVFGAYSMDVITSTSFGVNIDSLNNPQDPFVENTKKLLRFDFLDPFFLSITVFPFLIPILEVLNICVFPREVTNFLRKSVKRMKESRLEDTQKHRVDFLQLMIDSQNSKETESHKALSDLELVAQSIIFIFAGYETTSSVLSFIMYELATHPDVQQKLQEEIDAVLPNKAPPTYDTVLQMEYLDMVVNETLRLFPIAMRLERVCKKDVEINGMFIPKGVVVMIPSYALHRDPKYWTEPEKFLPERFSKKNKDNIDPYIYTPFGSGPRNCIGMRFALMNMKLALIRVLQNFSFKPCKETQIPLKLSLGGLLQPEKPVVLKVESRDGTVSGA

[7] = molecular target: hERG (KCNH2) (Homo sapiens, UniProt Q12809); assay: Inhibition of human ERG expressed in HEK293 cells assessed as change in tail current at 11 uM by manual patch clamp assay relative to control; assay type: cell-based; details: HEK293 cells that express hERG
Chain of hERG (KCNH2) (Q12809 whole entry, the tested form may be a part): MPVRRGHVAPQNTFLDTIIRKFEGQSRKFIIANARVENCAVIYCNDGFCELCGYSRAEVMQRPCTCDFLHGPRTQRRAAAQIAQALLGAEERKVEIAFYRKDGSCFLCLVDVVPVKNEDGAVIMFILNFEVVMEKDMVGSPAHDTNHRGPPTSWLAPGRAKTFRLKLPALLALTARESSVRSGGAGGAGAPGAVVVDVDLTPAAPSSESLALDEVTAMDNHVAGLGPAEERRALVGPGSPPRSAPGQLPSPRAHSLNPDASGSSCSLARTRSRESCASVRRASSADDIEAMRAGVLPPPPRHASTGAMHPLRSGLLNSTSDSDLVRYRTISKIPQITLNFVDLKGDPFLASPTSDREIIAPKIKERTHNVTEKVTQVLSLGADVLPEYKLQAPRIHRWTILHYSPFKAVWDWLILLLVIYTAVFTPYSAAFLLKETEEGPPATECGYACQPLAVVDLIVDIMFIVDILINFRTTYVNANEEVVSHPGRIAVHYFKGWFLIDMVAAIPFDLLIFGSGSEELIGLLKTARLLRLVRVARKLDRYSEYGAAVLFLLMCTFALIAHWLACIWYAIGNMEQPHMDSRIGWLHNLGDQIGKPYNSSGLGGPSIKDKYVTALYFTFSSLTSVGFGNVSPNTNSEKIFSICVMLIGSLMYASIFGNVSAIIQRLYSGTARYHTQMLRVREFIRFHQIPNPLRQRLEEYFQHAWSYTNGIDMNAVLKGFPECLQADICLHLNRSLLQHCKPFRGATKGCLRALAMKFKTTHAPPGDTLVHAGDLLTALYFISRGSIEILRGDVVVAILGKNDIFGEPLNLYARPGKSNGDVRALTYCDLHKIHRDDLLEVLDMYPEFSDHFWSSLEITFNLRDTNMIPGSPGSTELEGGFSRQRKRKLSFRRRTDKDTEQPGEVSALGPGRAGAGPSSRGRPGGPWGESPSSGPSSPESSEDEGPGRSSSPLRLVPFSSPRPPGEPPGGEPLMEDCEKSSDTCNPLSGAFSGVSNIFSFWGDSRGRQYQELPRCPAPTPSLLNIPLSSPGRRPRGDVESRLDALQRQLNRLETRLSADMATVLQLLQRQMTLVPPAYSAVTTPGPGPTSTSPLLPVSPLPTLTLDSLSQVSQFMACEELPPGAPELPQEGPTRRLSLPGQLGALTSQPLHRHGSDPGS
Method in brief: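 Whole-cell manual patch clamp on HEK293 cells stably expressing human ERG, at room temperature (20-22 °C) in a perfusion chamber. Change in hERG tail current amplitude during the hyperpolarizing step measured with escalating compound concentrations.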

[8] = molecular target: T1, Arachidonate 5-lipoxygenase-activating protein; assay: Displacement of [125I]-L-691831 from human FLAP expressed in insect SF9 cell membranes after 2 hrs by Topcount analysis
[9] = molecular target: T2, Cytochrome P450 2C9; assay: Inhibition of CYP2C9 in human liver microsomes using dichlofenac as substrate at 30 uM preincubated for 10 mins followed by NADPH addition measured after 6 mins; assay type: ADME; details: 0.1 h
[10] = molecular target: T3, Cytochrome P450 2D6; assay: Inhibition of CYP2D6 in human liver microsomes using dextromethorphan as substrate at 30 uM preincubated for 10 mins followed by NADPH addition measured after 6 mins; assay type: ADME; details: 0.1 h
[11] = molecular target: T4, Cytochrome P450 3A4; assay: Inhibition of CYP3A4 in human liver microsomes using midazolam as substrate at 30 uM preincubated for 10 mins followed by NADPH addition measured after 6 mins; assay type: ADME; details: 0.1 h
[12] = molecular target: T5, Arachidonate 5-lipoxygenase-activating protein (Mus musculus, UniProt P30355); assay: Inhibition of FLAP in calcimycin-stimulated mouse whole blood assessed as inhibition of LTB4 synthesis preincubated for 15 mins followed by calcimycin stimulation measured after 30 mins
T5 sequence (P30355 whole entry): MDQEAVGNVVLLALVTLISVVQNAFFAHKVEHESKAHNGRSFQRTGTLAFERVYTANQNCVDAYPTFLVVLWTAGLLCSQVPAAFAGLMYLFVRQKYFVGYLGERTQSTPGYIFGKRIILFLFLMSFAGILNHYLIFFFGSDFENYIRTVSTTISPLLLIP
Method in brief: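 Mouse whole blood run by the same protocol as the human whole blood LTB4 assay (compound 15 min at 37 °C, 100 µM final calcimycin 30 min, HTRF LTB4 read-out). Geometric mean (n ≥ 3) of duplicate 8-point curves.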

Structure (SMILES)	IC50 [1] [nM]	further results
Nc1ncc(-c2ccc(C3(c4noc(-c5ccccc5)n4)CCC3)cc2)cn1	470	
CN(C)CCn1cc(-c2nc([C@@](C)(c3ccc(-c4cnc(N)nc4)cc3)C3CC3)no2)cn1	14	solubility thermodynamic at 24 h [2]: > 1100 µg/mL; IC50 [3]: > 30000 nM; IC50 [4]: 10000 nM; hepatic extraction ratio at 1 h, 1 µM [5]: 0.4; IC50 [6]: > 30000 nM; inhibition at 11 µM [7]: 31%
Nc1ncc(-c2ccc(C3(c4noc(-c5ccnnc5)n4)CCC3)cc2)cn1	240	
CCNc1nc(C2(c3ccc(-c4cnc(N)nc4)cc3)CCC2)no1	460	
Nc1ncc(-c2ccc(C3(c4noc(-c5cscn5)n4)CCC3)cc2)cn1	200	
CS(=O)(=O)Nc1nc(C2(c3ccc(-c4cnc(N)nc4)cc3)CCC2)no1	> 5000	
Nc1ncc(-c2ccc(C3(c4noc(-c5cccnn5)n4)CCC3)cc2)cn1	400	
CN(C)C(=O)Cn1cc(-c2nc(C3(c4ccc(-c5cnc(N)nc5)cc4)CCC3)no2)cn1	81	IC50 [8]: 3.6 nM; solubility thermodynamic at 24 h [2]: 20 µg/mL (≈ 45 µM); inhibition (INH) [9]: Not Active; inhibition (INH) [10]: Not Active
Nc1ncc(-c2ccc(C3(c4noc(-c5ccc[nH]c5=O)n4)CCC3)cc2)cn1	> 5000	
CNc1ncc(-c2ccc([C@](C)(c3noc(-c4cnn(CC(=O)N(C)C)c4)n3)C3CC3)cc2)cn1	30	IC50 [8]: 2.9 nM
COCCn1cc(-c2nc(C3(c4ccc(-c5cnc(N)nc5)cc4)CCC3)no2)cn1		solubility thermodynamic at 24 h [2]: 9.3 µg/mL (≈ 22.3 µM)
Nc1ncc(-c2ccc(C3(c4noc(-c5nc[nH]n5)n4)CCC3)cc2)cn1	2700	
CC(C)(O)Cn1cc(-c2nc(C3(c4ccc(-c5cnc(N)nc5)cc4)CCC3)no2)cn1		solubility thermodynamic at 24 h [2]: 3.1 µg/mL (≈ 7.18 µM); IC50 [3]: 6000 nM; IC50 [4]: 3000 nM; IC50 [6]: > 30000 nM; inhibition at 11 µM [7]: 51%
Cn1cc(-c2nc(C3(c4ccc(-c5cnc(N)nc5)cc4)CC3)no2)cn1	2200	
Cn1cc(-c2nc([C@@](C)(c3ccc(-c4cnc(N)nc4)cc3)C3CCC3)no2)cn1	91	
Cn1cc(-c2nc([C@@](C)(c3ccc(-c4cnc(N)nc4)cc3)C3CC3)no2)cn1	15	
CC(C)C(C)(c1ccc(-c2cnc(N)nc2)cc1)c1noc(-c2cnn(C)c2)n1 (racemic)	46	
Nc1ncc(-c2ccc(C3(c4noc(-c5cccnc5)n4)CCC3)cc2)cn1	250	
NCCn1cc(-c2nc(C3(c4ccc(-c5cnc(N)nc5)cc4)CCC3)no2)cn1	240	
CN(C)CCn1cc(-c2nc(C3(c4ccc(-c5cnc(N)nc5)cc4)CCC3)no2)cn1	47	solubility thermodynamic at 24 h [2]: 270 µg/mL (≈ 627 µM); IC50 [3]: 7000 nM; IC50 [4]: 10000 nM; inhibition (INH) [11]: Not Active
Nc1ncc(-c2ccc(C3(c4noc(-c5cn[nH]c5)n4)CCC3)cc2)cn1	110	solubility thermodynamic at 24 h [2]: 0.4 µg/mL (≈ 1.11 µM)
Cn1cc(-c2nc(C3(c4ccc(-c5cnc(N)nc5)cc4)CCC3)no2)cn1		solubility thermodynamic at 24 h [2]: 0.03 µg/mL (≈ 0.0803 µM)

Structure (SMILES)	IC50 [1] [nM]	further results
Nc1ncc(-c2ccc(C3(c4noc(-c5cncnc5)n4)CCC3)cc2)cn1	340	
Nc1ncc(-c2ccc(C3(c4noc(-c5cc[nH]n5)n4)CCC3)cc2)cn1	160	
CC(C)C(c1ccc(-c2cnc(N)nc2)cc1)c1noc(-c2cnn(C)c2)n1 (racemic)	190	
Nc1ncc(-c2ccc(C3(c4noc(-c5cnccn5)n4)CCC3)cc2)cn1	360	
Nc1ncc(-c2ccc(C3(c4noc(-c5cnn(CC(=O)O)c5)n4)CCC3)cc2)cn1	> 5000	IC50 [8]: 18 nM
CC(C)[C@](C)(c1ccc(-c2cnc(N)nc2)cc1)c1noc(-c2cnn(C)c2)n1	33	
CC(C)(O)Cn1cc(-c2nc([C@@](C)(c3ccc(-c4cnc(N)nc4)cc3)C3CC3)no2)cn1	20	IC50 [8]: 2.1 nM; solubility thermodynamic at 24 h [2]: 32 µg/mL (≈ 71.8 µM); IC50 [3]: 4000 nM; IC50 [4]: > 30000 nM; IC50 [12]: 1500 nM; hepatic extraction ratio at 1 h, 1 µM [5]: 0.24; IC50 [6]: > 30000 nM; inhibition at 11 µM [7]: 16%
Nc1ncc(-c2ccc(C3(c4noc(-c5c[nH]nn5)n4)CCC3)cc2)cn1	2100	
Cn1cc(-c2nc(Cc3ccc(-c4cnc(N)nc4)cc3)no2)cn1	> 5000	IC50 [8]: > 1000 nM
CC(C)Nc1ncc(-c2ccc([C@](C)(c3noc(-c4cnn(CC(=O)N(C)C)c4)n3)C3CC3)cc2)cn1	> 50000	IC50 [8]: > 1000 nM
CCNc1ncc(-c2ccc(C(C)(c3noc(-c4cnn(CC(=O)N(C)C)c4)n3)C3CC3)cc2)cn1 (racemic)	1000	
Cn1cc(-c2nc(C3(c4ccc(-c5cnc(N)nc5)cc4)CC(C)(C)C3)no2)cn1	1500	
Nc1ncc(-c2ccc(C3(c4noc(-c5ccncn5)n4)CCC3)cc2)cn1	820	
Nc1ncc(-c2ccc(C3(c4noc(-c5cocn5)n4)CCC3)cc2)cn1	310	
CC(C)[C@@](C)(c1ccc(-c2cnc(N)nc2)cc1)c1noc(-c2cnn(C)c2)n1	360	
CN(C)C(=O)Cn1cc(-c2nc([C@@](C)(c3ccc(-c4ccc(N)nc4)cc3)C3CC3)no2)cn1	66	
Cn1cc(-c2nc([C@](C)(c3ccc(-c4cnc(N)nc4)cc3)C3CCC3)no2)cn1	3200	
Cn1cc(-c2nc([C@](C)(c3ccc(-c4cnc(N)nc4)cc3)C3CC3)no2)cn1	350	
Cn1cc(-c2nc(C(C)(C)c3ccc(-c4cnc(N)nc4)cc3)no2)cn1	93	
CN(C)C(=O)Cn1cc(-c2nc([C@@](C)(c3ccc(-c4cnc(N)cn4)cc3)C3CC3)no2)cn1	73	
Nc1ncc(-c2ccc(C3(c4noc(-c5c[nH]cn5)n4)CCC3)cc2)cn1	270	
